This is a sample that favours compounds with a hit; in the whole collection about 2.3% have one here.
TRPC6 inh: blocks the mouse TRPC6 cation channel; AID 2553; 1.1% of 310,000 active; HEK293-TRPC6, membrane potential dye, ACh-evoked depolarization; stronger effect = lower value; B-score at 10 µM; Q61143;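 active = B-score under library mean minus 3 SD, initial fluorescence not abnormally high, positive integrated signal ratio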;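 note: B-score derived from integrated fluorescence ratio over the kinetic read; more negative B-score means stronger inhibition of depolarization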
TRPC6 activator: mouse TRPC6 channel activation | Q61143 | HEK293-TRPC6 membrane potential dye fluorescence; stronger effect = higher value | B-score at 10 µM | 0.13% of 310,000 active | AID 2550;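 active = B-score of the integrated fluorescence ratio above library mean plus 3 SD, and starting fluorescence ratio within library mean plus 5 SD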;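 note: higher score means more depolarization so channel activation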
TRPC4 potent: TRPC4 (mouse) allosteric potentiation. Q9QUQ5. HEK293 TRPC4beta/mu-opioid, DAMGO EC20, Fluo-4 Ca2+ flux; stronger effect = higher value. B-score at 10 µM. 0.42% of 310,000 active. AID 2227;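 active = B-score of calcium response area above 5 SD of library B-scores, with initial fluorescence ratio within 5 SD of library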
Target sequence (Q9QUQ5 whole entry, looked up): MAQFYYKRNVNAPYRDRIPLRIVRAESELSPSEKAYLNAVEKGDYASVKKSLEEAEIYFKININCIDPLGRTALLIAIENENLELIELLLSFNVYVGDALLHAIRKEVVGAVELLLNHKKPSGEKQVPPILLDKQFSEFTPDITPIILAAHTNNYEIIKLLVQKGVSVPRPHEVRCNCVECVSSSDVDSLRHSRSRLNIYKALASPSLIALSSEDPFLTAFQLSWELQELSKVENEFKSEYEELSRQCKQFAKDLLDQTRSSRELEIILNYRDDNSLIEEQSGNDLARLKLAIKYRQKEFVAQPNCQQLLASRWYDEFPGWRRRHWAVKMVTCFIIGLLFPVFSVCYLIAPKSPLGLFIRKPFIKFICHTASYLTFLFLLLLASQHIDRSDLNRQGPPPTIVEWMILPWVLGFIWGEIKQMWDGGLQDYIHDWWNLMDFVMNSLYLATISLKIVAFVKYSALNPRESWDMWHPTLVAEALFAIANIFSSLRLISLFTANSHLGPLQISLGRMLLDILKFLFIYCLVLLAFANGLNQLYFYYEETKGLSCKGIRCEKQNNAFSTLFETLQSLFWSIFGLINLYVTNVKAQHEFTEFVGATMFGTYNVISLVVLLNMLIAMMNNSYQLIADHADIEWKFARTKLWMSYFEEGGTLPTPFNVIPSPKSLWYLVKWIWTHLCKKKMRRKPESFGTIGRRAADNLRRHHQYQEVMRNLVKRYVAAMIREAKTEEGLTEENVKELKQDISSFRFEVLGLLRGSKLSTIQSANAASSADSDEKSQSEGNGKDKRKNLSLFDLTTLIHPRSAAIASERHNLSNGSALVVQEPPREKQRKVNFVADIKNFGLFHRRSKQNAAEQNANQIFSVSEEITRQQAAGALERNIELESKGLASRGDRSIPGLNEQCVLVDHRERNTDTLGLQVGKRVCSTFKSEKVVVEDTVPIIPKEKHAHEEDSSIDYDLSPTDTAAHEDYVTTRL
TRPC4 act: opens the mouse TRPC4 cation channel | Q9QUQ5 | AID 2237 | HEK293 TRPC4beta/mu-opioid, Fluo4 calcium fluorescence; stronger effect = higher value | B-score at 10 µM | 0.49% of 310,000 active;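 active = B-score above 5 SD of library B-scores, and initial fluorescence ratio not above library mean plus 5 SD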;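 note: positive B-score marks a calcium rise read as TRPC4 activation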
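Test system: HEK293 cells stably co-expressing mouse TRPC4beta and mu-opioid receptor | Schedule: Fluo4 dye loading 45 min at room temperature, 110 s recording | Measured by: Kinetic Fluo4 calcium fluorescence, 5 s baseline at 1 Hz | Evaluation: B score of integrated ratio | Controls: Buffer (low) and maximal DAMGO (high)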
TRPC4 inh: inhibitors of mouse TRPC4 channel; Q9QUQ5; HEK293 TRPC4beta/mu-opioid, DAMGO-evoked Fluo4 calcium flux; stronger effect = lower value; B-score at 10 µM; 0.39% of 300,000 active; AID 2247;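 active = B-score over 3 SD under the library average, no early fluorescence shift, positive overall ratio signal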
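Assay system – HEK293 line stably carrying TRPC4beta and mu-opioid receptor · Doses – single dose · Detection – Fluo4 calcium-dye fluorescence, kinetic read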
TRPC4 sel inh 2: mouse TRPC4 off-target activity of TRPC6 inhibitors, second screen | inhibition, % at 10 µM | shares compounds with TRPC6 inh | HEK293 TRPC4/MOR, membrane potential dye fluorescence; channel activated by saturating DAMGO dose | 42% of 920 active;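 active = compounds whose fluorescence signal differed from control wells by over 3 SD, either direction, in both duplicate plates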
TRPC4 spec: tests whether TRPC6 inhibitors also affect mouse TRPC4. shares compounds with TRPC6 inh. HEK293 TRPC4/mu-opioid, membrane potential fluorescence. activity change, negative = inhibition, % at 10 µM. 61% of 920 active. AID 2777;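 active = rise or fall in signal beyond 3 SD of buffer-only wells in both replicate plates, either sign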;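 note: integrated kinetic ratio of fluorescence range over baseline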
HEK293 MPD ctr 2-1: second check of TRPC6 inhibitor effects in parental HEK293 cells. shares compounds with TRPC6 inh. parental HEK293 membrane potential dye fluorescence; maximal acetylcholine challenge after compound addition. signal change vs control, % at 10 µM. 31% of 920 active. AID 2779;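 active = membrane potential signal moving either way by over 3 SD of the maximum-effect control, in both duplicate plates, meaning non-specific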
HEK293 MPD ctr-1: counter-screen for TRPC6 inhibitors: effect in parental HEK293 cells; membrane potential signal change, % at 10 µM; AID 2780; shares compounds with TRPC6 inh; 60% of 920 active; parental HEK293 membrane potential dye fluorescence;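 active = membrane potential signal shifting up or down by more than 3 SD of buffer-only wells, on both duplicate plates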
HEK293 MPD ctr-2: checks TRPC6 modulator effects in parental HEK293 cells; 51% of 2,400 active; membrane potential signal change, % at 10 µM; membrane potential dye fluorescence; shares compounds with TRPC6 inh;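 active = membrane potential signal moves up or down beyond 5 SD from buffer-only wells, on both duplicate plates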
HEK293 MPD ctr 2-2: second counter-screen for TRPC6 modulators: effect in parental HEK293 cells | shares compounds with TRPC6 inh | membrane potential dye fluorescence; after compound, maximal acetylcholine stimulation | inhibition, % at 10 µM | 14% of 2,400 active;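 active = membrane potential signal drops by more than 5 SD from the mean control signal, in both duplicate plates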
TRPC4/MOR mod: tests whether TRPC6 modulators also affect mouse TRPC4; HEK293 TRPC4/mu-opioid, membrane potential fluorescence; 69% of 2,400 active; AID 488927; percent change from control (negative = decrease, positive = increase), % at 10 µM; shares compounds with TRPC6 inh;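 active = membrane potential signal moved up or down beyond 5 SD of buffer control wells, in both duplicate plates, actives on both sides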
TRPC4/MOR inh 2: second check of whether TRPC6 modulators also affect mouse TRPC4 | 55% of 2,400 active | inhibition, % at 10 µM | shares compounds with TRPC6 inh | HEK293 TRPC4/mu-opioid, membrane potential dye fluorescence; stimulated with maximal-effect DAMGO;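 active = drop in membrane potential signal beyond 5 SD of the control wells in both duplicate plates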;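 note: TRPC4 counter screen for TRPC6 hits run under conditions tuned for TRPC6 not TRPC4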
TRPC6 block conf: mouse TRPC6 inhibitor confirmation; 43% of 3,300 active; HEK293-TRPC6, membrane potential dye, ACh-evoked depolarization; shares compounds with TRPC6 inh; inhibition, % at 10 µM;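 active = fluorescence ratio falls more than 5 SD below the full-stimulation control mean, in both duplicate runs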;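 note: integrated fluorescence ratio of peak minus minimum over baseline after agonist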
TRPC6 act conf: confirmation of mouse TRPC6 activators | shares compounds with TRPC6 inh | HEK293-TRPC6 membrane potential dye fluorescence, FDSS | activation, % at 10 µM | 11% of 2,800 active | AID 488961;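 active = ratio signal rise beyond 5 SD above unstimulated control wells' mean, seen in both duplicate runs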
Each line names hits and unclear results; the compound was inactive in the other large screens (follow-up assays come after a bar, where shown).

C/C(=N\NC(=S)NC(C)C)c1ccccc1OC(F)F	TRPC6 inh -8.85 | TRPC4 sel inh 2 inactive | TRPC4 spec inactive | HEK293 MPD ctr 2-1 inactive | HEK293 MPD ctr-1 inactive | TRPC6 block conf inactive | TRPC6 act conf inactive
CCN(CC)c1ccc(-c2nc3cnccc3n2C)cc1	TRPC6 inh -5.9 | HEK293 MPD ctr-2 -170% | HEK293 MPD ctr 2-2 inactive | TRPC4/MOR mod -30% | TRPC4/MOR inh 2 34% | TRPC6 block conf inactive | TRPC6 act conf inactive
N=c1n(Cc2ccccc2)c2ccccc2n1CC(O)c1ccccc1 (configuration not stated)	TRPC6 inh -7.8 | TRPC4 sel inh 2 28% | TRPC4 spec 27% | HEK293 MPD ctr 2-1 inactive | HEK293 MPD ctr-1 10% | TRPC6 block conf inactive | TRPC6 act conf inactive
O=[N+]([O-])c1cc(Cl)ccc1N1CCCCC1	none
CCOC(=O)C1CCN(c2ncnc3c(C)csc23)CC1	none
COc1ccc(-c2sc(Nc3ccccc3)n[n+]2-c2ccc(F)cc2)c(C)c1C	TRPC6 inh -5.4 | HEK293 MPD ctr-2 inactive | HEK293 MPD ctr 2-2 inactive | TRPC4/MOR mod inactive | TRPC4/MOR inh 2 63% | TRPC6 block conf inactive | TRPC6 act conf inactive
CCOc1ccc(NS(=O)(=O)c2ccc(C(=O)NCc3ccncc3)cc2)cc1	none
COc1cc(/C=C2\SC(=S)N(NS(=O)(=O)c3ccc(C)cc3)C2=O)ccc1O	TRPC6 activator 23 | HEK293 MPD ctr-2 614% | HEK293 MPD ctr 2-2 inactive | TRPC4/MOR mod 90% | TRPC4/MOR inh 2 29% | TRPC6 block conf inactive | TRPC6 act conf 110%
CCn1ncc(C2=NOC(C(=O)NCC(C)C)C2)c1C (configuration not stated)	none
Cc1ccc(N=C2C(=O)Nc3ccccc32)cc1	none
O=C(Nc1ccc([N+](=O)[O-])cn1)C1CC1	none
CCNC(=S)N1CCN(S(=O)(=O)c2ccc(C)c(C)c2)CC1	TRPC6 inh -5.4 | HEK293 MPD ctr-2 inactive | HEK293 MPD ctr 2-2 inactive | TRPC4/MOR mod inactive | TRPC4/MOR inh 2 inactive | TRPC6 block conf inactive
Cc1c(C(N)=O)c(-c2ccccc2)nn1-c1ccccc1	none
Cc1ccc2nc3c(cc(C(=O)NC4CCS(=O)(=O)C4)n3Cc3ccccc3)c(=O)n2c1 (configuration not stated)	none
O=C(CNS(=O)(=O)c1ccc2ccccc2c1)OCc1nnc(-c2ccccc2)o1	none
CCC(C)(C)n1nnnc1C(c1ccc(C)cc1)N1CCN(C(=O)c2ccco2)CC1 (configuration not stated)	none
NC1=NC(=Nc2ccc(Br)cc2)c2ccccc21	TRPC6 inh -5 | HEK293 MPD ctr-2 inactive | HEK293 MPD ctr 2-2 inactive | TRPC4/MOR mod -17% | TRPC4/MOR inh 2 40% | TRPC6 block conf inactive | TRPC6 act conf inactive
O=C1CC(c2ccco2)CC(O)=C1C=NCCN1CCNCC1 (configuration not stated)	TRPC6 inh -8.7 | TRPC4 sel inh 2 inactive | TRPC4 spec inactive | HEK293 MPD ctr 2-1 inactive | HEK293 MPD ctr-1 inactive | TRPC6 block conf inactive | TRPC6 act conf inactive
COc1ccc(NS(=O)(=O)c2cc(N/C(=N\S(=O)(=O)c3ccccc3)c3ccc(F)cc3)ccc2Cl)cc1	none
N=c1n(CCN2CCOCC2)c2ccccc2n1CC(=O)c1ccc(Cl)c(Cl)c1	none
NC(=O)COC(=O)C1c2ccccc2Oc2ccccc21	none
CCCCCn1c2c(c(=N)c3ccccc31)CCC2	TRPC6 inh -8.1, TRPC4 inh -8 | TRPC4 sel inh 2 56% | TRPC4 spec -26% | HEK293 MPD ctr 2-1 20% | HEK293 MPD ctr-1 -388% | TRPC6 block conf 71% | TRPC6 act conf inactive
CCCCN(C(=O)c1cc(=O)[nH]c2ccccc12)c1c(N)n(CCCC)c(=O)[nH]c1=O	none
COCCSc1nc(N)c2c3c(sc2n1)CN(C)CC3	TRPC6 inh -9.43 | HEK293 MPD ctr-2 -148.5% | HEK293 MPD ctr 2-2 inactive | TRPC4/MOR mod -29.0% | TRPC4/MOR inh 2 30.0% | TRPC6 block conf inactive | TRPC6 act conf inactive
Cc1ccccc1-n1c(SCC(=O)N2CCOCC2)nc(O)c(Cc2ccccc2)c1=O	none
O=C1S/C(=C\c2ccc(N3CCOCC3)o2)C(=O)N1Cc1c(F)cccc1Cl	TRPC6 activator 28, TRPC4 potent 17, TRPC4 act 43 | HEK293 MPD ctr-2 226% | HEK293 MPD ctr 2-2 inactive | TRPC4/MOR mod 117% | TRPC4/MOR inh 2 inactive | TRPC6 block conf inactive | TRPC6 act conf inactive
CN(C)C=Nc1c(Br)cc(Br)c2nonc12	TRPC6 activator 25.4 | HEK293 MPD ctr-2 983.5% | HEK293 MPD ctr 2-2 inactive | TRPC4/MOR mod 135.5% | TRPC4/MOR inh 2 inactive | TRPC6 block conf inactive | TRPC6 act conf 190.0%
Cc1ccc2cc(CN(CCN3CCOCC3)Cc3nnnn3Cc3ccco3)c(=O)[nH]c2c1C	none
O=C(NCc1cccnc1)c1cccn2c(=O)c3sccc3nc12	TRPC6 inh -7.3 | TRPC4 sel inh 2 inactive | TRPC4 spec -26% | HEK293 MPD ctr 2-1 inactive | HEK293 MPD ctr-1 -340% | TRPC6 block conf inactive | TRPC6 act conf inactive
